Tests used:
[1] = target: AKT2 (PKB beta) (Homo sapiens, UniProt P31751); assay: AKT2 in vitro kinase assay; assay type: biochemical
How it was run: (§1)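 Z′-LYTE assay. Enzyme per 10 μL reaction: AKT1 0.34–7.65 ng, AKT2 1–40 ng, or AKT3 0.56–8.3 ng. Reaction contained 2 μM Ser/Thr 06 peptide, ATP at Km, 50 mM HEPES pH 7.5, 0.01% BRIJ-35, 10 mM MgCl2 and 1 mM EGTA. After 1 h, Development Reagent A (1:2048) protease cleaved non-phosphorylated peptide. Read-out was the coumarin 445 nm/fluorescein 520 nm emission ratio; curves were fitted.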

[2] = in vitro microsomal stability; assay type: in vitro ADME
[3] = in vitro plasma stability; assay type: in vitro ADME
[4] = target: AKT3 (PKB gamma) (Homo sapiens, UniProt Q9Y243); assay: AKT3 in vitro kinase assay; assay type: biochemical
AKT3 (PKB gamma), sequence (Q9Y243 whole entry): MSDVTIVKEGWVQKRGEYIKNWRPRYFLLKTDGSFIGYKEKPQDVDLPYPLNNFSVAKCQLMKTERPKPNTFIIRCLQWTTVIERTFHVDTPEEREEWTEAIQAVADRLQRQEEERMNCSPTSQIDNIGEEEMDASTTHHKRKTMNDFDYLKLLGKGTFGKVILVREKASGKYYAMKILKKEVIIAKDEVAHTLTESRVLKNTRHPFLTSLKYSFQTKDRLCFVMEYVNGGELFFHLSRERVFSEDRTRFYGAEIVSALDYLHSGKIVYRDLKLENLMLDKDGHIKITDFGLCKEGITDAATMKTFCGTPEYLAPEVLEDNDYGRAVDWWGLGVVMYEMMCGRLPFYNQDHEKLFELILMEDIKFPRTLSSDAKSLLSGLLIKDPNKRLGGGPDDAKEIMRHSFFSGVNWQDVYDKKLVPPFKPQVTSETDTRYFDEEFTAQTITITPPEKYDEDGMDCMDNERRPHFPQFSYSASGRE
How it was run: as §1

[5] = target: T1, CHUK (IKK alpha) (Homo sapiens, UniProt O15111); assay: IKKα; assay type: biochemical; conditions: for IKKα in vitro kinase inhibition (in words): stated for IKKs
T1 sequence (O15111 1-745): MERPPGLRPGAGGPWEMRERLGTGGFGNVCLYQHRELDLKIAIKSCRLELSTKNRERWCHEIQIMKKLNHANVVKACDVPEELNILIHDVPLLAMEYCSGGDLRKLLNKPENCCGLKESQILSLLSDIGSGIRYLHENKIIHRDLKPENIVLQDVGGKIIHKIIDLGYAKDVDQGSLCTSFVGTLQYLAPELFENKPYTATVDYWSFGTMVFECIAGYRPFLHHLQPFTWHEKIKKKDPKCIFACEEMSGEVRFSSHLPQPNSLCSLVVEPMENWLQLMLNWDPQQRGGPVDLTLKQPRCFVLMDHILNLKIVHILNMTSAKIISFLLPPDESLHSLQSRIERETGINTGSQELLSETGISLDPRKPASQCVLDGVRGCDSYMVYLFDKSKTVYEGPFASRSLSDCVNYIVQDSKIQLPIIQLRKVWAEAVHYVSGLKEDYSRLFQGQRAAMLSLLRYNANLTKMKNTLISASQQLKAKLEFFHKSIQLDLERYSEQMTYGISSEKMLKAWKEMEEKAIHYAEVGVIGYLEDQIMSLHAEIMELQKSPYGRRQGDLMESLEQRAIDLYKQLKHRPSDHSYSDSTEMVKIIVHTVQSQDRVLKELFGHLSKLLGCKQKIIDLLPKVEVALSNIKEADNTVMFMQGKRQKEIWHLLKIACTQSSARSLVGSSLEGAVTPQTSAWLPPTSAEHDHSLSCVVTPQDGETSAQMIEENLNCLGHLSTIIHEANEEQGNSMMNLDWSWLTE
How it was run: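 ADAPTA ADP-detection format. Detection mix added EDTA (stop), europium-labelled anti-ADP antibody and Alexa Fluor 647 ADP tracer; ADP formation was taken from the emission ratio. Where noted, IC50 was predicted from % inhibition at 1 μM test compound, mean of two experiments.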

[6] = target: AKT1 (PKB alpha) (Homo sapiens, UniProt P31749); assay: AKT1 in vitro kinase assay; assay type: biochemical
AKT1 (PKB alpha), sequence (P31749 whole entry): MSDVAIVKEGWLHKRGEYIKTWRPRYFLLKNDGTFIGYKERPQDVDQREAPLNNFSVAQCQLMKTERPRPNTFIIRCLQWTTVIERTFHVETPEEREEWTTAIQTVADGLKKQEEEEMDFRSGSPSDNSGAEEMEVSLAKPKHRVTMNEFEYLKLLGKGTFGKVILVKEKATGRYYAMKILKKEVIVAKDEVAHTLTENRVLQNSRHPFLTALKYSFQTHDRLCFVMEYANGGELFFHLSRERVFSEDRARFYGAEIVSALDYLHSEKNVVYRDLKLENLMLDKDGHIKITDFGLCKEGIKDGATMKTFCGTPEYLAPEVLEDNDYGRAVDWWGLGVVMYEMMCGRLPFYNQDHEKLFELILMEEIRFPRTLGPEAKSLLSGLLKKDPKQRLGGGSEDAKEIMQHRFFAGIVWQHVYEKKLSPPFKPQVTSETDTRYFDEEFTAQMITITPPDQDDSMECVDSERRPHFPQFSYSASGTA
How it was run: as §1

[7] = target: T2, IKBKB (IKK beta) (Homo sapiens, UniProt O14920); assay: IKKβ; assay type: biochemical; conditions: for IKKβ in vitro kinase inhibition (in words): stated for IKKs
T2 sequence (O14920 1-756): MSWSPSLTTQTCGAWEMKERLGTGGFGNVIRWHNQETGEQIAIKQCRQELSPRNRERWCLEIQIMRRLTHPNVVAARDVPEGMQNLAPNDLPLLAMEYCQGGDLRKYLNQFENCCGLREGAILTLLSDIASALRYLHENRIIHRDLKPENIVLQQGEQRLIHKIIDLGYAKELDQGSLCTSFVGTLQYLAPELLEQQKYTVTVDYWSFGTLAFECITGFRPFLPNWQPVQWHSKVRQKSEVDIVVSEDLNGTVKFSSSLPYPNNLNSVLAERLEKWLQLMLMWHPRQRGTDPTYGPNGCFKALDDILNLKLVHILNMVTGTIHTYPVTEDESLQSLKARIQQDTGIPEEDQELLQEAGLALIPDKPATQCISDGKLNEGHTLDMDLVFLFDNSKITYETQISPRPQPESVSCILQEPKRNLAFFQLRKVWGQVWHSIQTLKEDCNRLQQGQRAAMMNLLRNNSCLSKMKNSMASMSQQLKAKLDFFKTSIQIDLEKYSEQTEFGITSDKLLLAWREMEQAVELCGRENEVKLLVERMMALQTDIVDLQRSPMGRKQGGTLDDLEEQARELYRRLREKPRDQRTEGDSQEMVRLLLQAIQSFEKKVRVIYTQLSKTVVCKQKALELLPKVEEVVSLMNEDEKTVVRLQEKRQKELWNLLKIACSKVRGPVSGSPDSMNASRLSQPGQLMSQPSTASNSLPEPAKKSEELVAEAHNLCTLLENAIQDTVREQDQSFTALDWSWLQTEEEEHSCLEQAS
How it was run: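 Z′-LYTE format. Development used Reagent B (1:64) protease; read-out was the coumarin 445 nm/fluorescein 520 nm emission ratio. Where noted, IC50 was predicted from % inhibition at 10 μM test compound, mean of two experiments.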

AKT2 (PKB beta), sequence (P31751 whole entry): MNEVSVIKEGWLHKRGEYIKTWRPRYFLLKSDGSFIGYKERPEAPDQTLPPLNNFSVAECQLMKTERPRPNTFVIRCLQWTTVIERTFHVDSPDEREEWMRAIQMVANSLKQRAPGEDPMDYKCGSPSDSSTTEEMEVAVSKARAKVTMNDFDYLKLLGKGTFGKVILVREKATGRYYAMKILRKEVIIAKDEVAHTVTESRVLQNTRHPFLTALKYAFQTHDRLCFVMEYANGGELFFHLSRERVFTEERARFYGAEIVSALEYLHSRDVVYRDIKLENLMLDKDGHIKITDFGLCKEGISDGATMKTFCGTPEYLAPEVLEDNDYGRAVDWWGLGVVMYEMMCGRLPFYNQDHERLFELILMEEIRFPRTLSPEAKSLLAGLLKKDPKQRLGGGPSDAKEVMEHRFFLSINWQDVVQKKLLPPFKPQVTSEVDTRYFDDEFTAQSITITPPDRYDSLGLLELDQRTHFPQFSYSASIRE

In the case of O=C(/C=C/c1nc2ccccc2[nH]1)c1c(O)nc2ccc(Cl)cc2c1-c1ccccc1 [compound 1, (E)-3-(3-(1H-benzo[d]imidazol-2-yl)acryloyl)-6-chloro-4-phenylquinolin-2(1H)-one], the IC50 [1] is reported as 4.24 µM, the microsomal stability [2] is reported as “favorable” and the plasma stability [3] is reported as “favorable”. For the same molecule, the IC50 [4] was 10.9 µM, the IC50 [5] was 3.85 µM and the IC50 [6] was 6.22 µM. It also gave an IC50 [7] of 2.3 µM.
For Cn1c(/C=C/C(=O)c2c(-c3ccccc3)c3cc(Cl)ccc3[nH]c2=O)nc2ccccc21 [compound 39, (E)-6-chloro-3-(3-(1-methyl-1H-benzo[d]imidazol-2-yl)acryloyl)-4-phenylquinolin-2(1H)-one], the “AKT1 in vitro inhibition (in words)” value [6] was “inactive” and the IC50 [6] was over 100 µM.
Molecule Cc1ccc2[nH]c(/C=C/C(=O)c3c(-c4ccccc4)c4cc(Cl)ccc4[nH]c3=O)nc2c1 [compound 40, (E)-6-chloro-3-(3-(5-methyl-1H-benzo[d]imidazol-2-yl)acryloyl)-4-phenylquinolin-2(1H)-one] has an IC50 [1] of 5 µM, an IC50 [4] of 8.4 µM and an IC50 [5] of 8.03 µM. For the same molecule, the IC50 [6] was 43.3 µM and the IC50 [7] was 9.6 µM.
Molecule O=C(/C=C/c1nc2cc(Br)ccc2[nH]1)c1c(-c2ccccc2)c2cc(Cl)ccc2[nH]c1=O [compound 41, (E)-3-(3-(5-bromo-1H-benzo[d]imidazol-2-yl)acryloyl)-6-chloro-4-phenylquinolin-2(1H)-one] has an IC50 [6] of 14 µM.
In the case of O=C(/C=C/c1nc2ccccc2[nH]1)c1c(-c2ccccc2)c2ccccc2[nH]c1=O [compound 43, (E)-3-(3-(1H-benzo[d]imidazol-2-yl)acryloyl)-4-phenylquinolin-2(1H)-one], the IC50 [6] is reported as 5.2 µM.
O=C(/C=C/c1nc2ccccc2[nH]1)c1c(-c2ccccc2)c2cc(Br)ccc2[nH]c1=O [compound 44, (E)-3-(3-(1H-benzo[d]imidazol-2-yl)acryloyl)-6-bromo-4-phenylquinolin-2(1H)-one] gave an IC50 [1] of 1.72 µM, an IC50 [4] of 8.85 µM and an IC50 [5] of 6.02 µM. It also gave an IC50 [6] of 4.48 µM and an IC50 [7] of 5.6 µM.
Molecule Cc1ccc2[nH]c(=O)c(C(=O)/C=C/c3nc4ccccc4[nH]3)c(-c3ccccc3)c2c1 [compound 45, (E)-3-(3-(1H-benzo[d]imidazol-2-yl)acryloyl)-6-methyl-4-phenylquinolin-2(1H)-one] has an IC50 [4] of 5.53 µM, an IC50 [5] of 29.1 µM and an IC50 [6] of 6.26 µM. For the same molecule, the IC50 [7] was 7.9 µM.
Cn1c(=O)c(C(=O)/C=C/c2nc3cc(F)ccc3[nH]2)c(-c2ccccc2)c2cc(Cl)ccc21 [compound 46, (E)-6-chloro-3-(3-(5-fluoro-1H-benzo[d]imidazol-2-yl)acryloyl)-1-methyl-4-phenylquinolin-2(1H)-one] gave an IC50 [6] of 17.2 µM.
Molecule O=C(/C=C/c1nc2cc(F)c(F)cc2[nH]1)c1c(-c2ccc(F)cc2)c2cc(F)ccc2[nH]c1=O [compound 48, (E)-3-(3-(5,6-difluoro-1H-benzo[d]imidazol-2-yl)acryloyl)-6-fluoro-4-(4-fluorophenyl)quinolin-2(1H)-one] has an IC50 [5] of 13.1 µM, an IC50 [6] of 15.9 µM and an IC50 [7] of 16 µM.
Work on O=C(/C=C/c1nc2cc(F)c(F)cc2[nH]1)c1c(-c2ccc(F)cc2)c2cc(Cl)ccc2[nH]c1=O [compound 49, (E)-6-chloro-3-(3-(5,6-difluoro-1H-benzo[d]imidazol-2-yl)acryloyl)-4-(4-fluorophenyl)quinolin-2(1H)-one] yielded an IC50 [5] of 7.12 µM, an IC50 [6] of 30.4 µM and an IC50 [7] of 15.4 µM.
With Cc1ccc(-c2c(C(=O)/C=C/c3nc4cc(F)c(F)cc4[nH]3)c(=O)[nH]c3ccc(Cl)cc23)cc1 [compound 50, (E)-6-chloro-3-(3-(5,6-difluoro-1H-benzo[d]imidazol-2-yl)acryloyl)-4-(p-tolyl)quinolin-2(1H)-one] the IC50 [6] was over 50 µM.
Molecule O=C(/C=C/c1nc2cc(F)c(F)cc2[nH]1)c1c(-c2ccc(Cl)cc2)c2cc(Cl)ccc2[nH]c1=O [compound 51, (E)-6-chloro-4-(4-chlorophenyl)-3-(3-(5,6-difluoro-1H-benzo[d]imidazol-2-yl)acryloyl)quinolin-2(1H)-one] has an IC50 [6] of over 50 µM.
With COc1ccc(-c2c(C(=O)/C=C/c3nc4cc(F)c(F)cc4[nH]3)c(=O)[nH]c3ccc(Cl)cc23)cc1 [compound 52, (E)-6-chloro-3-(3-(5,6-difluoro-1H-benzo[d]imidazol-2-yl)acryloyl)-4-(4-methoxyphenyl)quinolin-2(1H)-one] the IC50 [6] was over 50 µM.
Molecule CCOc1ccc(-c2c(C(=O)/C=C/c3nc4cc(F)c(F)cc4[nH]3)c(=O)[nH]c3ccc(Cl)cc23)cc1 [compound 53, (E)-6-chloro-3-(3-(5,6-difluoro-1H-benzo[d]imidazol-2-yl)acryloyl)-4-(4-ethoxyphenyl)quinolin-2(1H)-one] has an IC50 [6] of over 50 µM.
In the case of O=C(/C=C/c1nc2cc(F)c(F)cc2[nH]1)c1c(-c2ccc(F)c(F)c2)c2cc(F)ccc2[nH]c1=O [compound 54, (E)-3-(3-(5,6-difluoro-1H-benzo[d]imidazol-2-yl)acryloyl)-4-(3,4-difluorophenyl)-6-fluoroquinolin-2(1H)-one], the IC50 [5] is reported as 7.2 µM, the IC50 [6] is reported as 44.5 µM and the IC50 [7] is reported as 16.4 µM.
Molecule O=C(/C=C/c1nc2cc(F)c(F)cc2[nH]1)c1c(-c2ccc(F)c(F)c2)c2cc(Cl)ccc2[nH]c1=O [compound 55, (E)-6-chloro-3-(3-(5,6-difluoro-1H-benzo[d]imidazol-2-yl)acryloyl)-4-(3,4-difluorophenyl)quinolin-2(1H)-one] has an IC50 [5] of 12.1 µM, an IC50 [6] of over 50 µM and an IC50 [7] of 17.8 µM.
In the case of O=C(NCc1nc2ccccc2[nH]1)c1c(-c2ccccc2)c2cc(Cl)ccc2[nH]c1=O [compound 58, N-((1H-benzo[d]imidazol-2-yl)methyl)-6-chloro-2-oxo-4-phenyl-1,2-dihydroquinoline-3-carboxamide], the “IKKα in vitro kinase inhibition (in words)” value [5] is reported as “completely inactive”, the “AKT1 in vitro inhibition (in words)” value [6] is reported as “completely inactive” and the “IKKβ in vitro kinase inhibition (in words)” value [7] is reported as “completely inactive”.
For O=C(CCc1nc2ccccc2[nH]1)c1c(-c2ccccc2)c2cc(Cl)ccc2[nH]c1=O [compound 59, 3-(3-(1H-benzo[d]imidazol-2-yl)propanoyl)-6-chloro-4-phenylquinolin-2(1H)-one], the “IKKα in vitro kinase inhibition (in words)” value [5] was “completely inactive”, the “AKT1 in vitro inhibition (in words)” value [6] was “completely inactive” and the “IKKβ in vitro kinase inhibition (in words)” value [7] was “completely inactive”.

Source: PMC3966491 (Chemical biology & drug design, 2013)
